By inhibition is commonly meant the relative decrease from the control value, in per cent.

In one assay the target is T1, Proteinase-activated receptor 4 (Homo sapiens) (UniProt Q96RI0).
T1 sequence (whole entry): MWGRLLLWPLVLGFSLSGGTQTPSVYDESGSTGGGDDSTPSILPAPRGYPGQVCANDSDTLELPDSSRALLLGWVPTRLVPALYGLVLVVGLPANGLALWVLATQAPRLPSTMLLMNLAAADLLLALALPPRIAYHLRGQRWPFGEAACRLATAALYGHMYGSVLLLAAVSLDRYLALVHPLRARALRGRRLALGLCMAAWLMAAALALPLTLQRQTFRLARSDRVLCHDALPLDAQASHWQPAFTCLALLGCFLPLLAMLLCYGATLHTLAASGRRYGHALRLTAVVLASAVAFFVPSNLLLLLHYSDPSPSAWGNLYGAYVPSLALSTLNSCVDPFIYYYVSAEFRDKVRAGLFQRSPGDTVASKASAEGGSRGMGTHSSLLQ
Briefly: Antagonist activity at PAR4 in human platelet-rich plasma assessed as inhibition of PAR4 AP AYPGKF-NH2-induced platelet aggregation at 0.2 uM by photo-turbidimetry assay relative to control. It counts as functional.
Settings: not given
In outline: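 Human PRP from donated blood, spun at 160×g for 15 min, then adjusted to 3×10⁸/mL with PPP (2000×g, 15 min). Compound or saline vehicle preincubated with PRP for 5 min at 37 °C. Aggregation induced by AYPGKF-NH₂; maximal aggregation measured by light transmittance for 5 min. Percent inhibition at a single point; IC50 from ≥5 concentrations by curve fitting.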
Take `CCn1cnc2c(-c3nc4c(F)cc(OC)cc4s3)cc(C)cc2c1=O`: the inhibition amounted to 18.8%.

Turning to `COc1cc(Cl)c2nc(-c3cccc4c(=O)n(C)cnc34)sc2c1`, the inhibition amounted to 25.6%.

For `Cc1cc(-c2nc3c(Cl)cc(OCCNS(=O)(=O)c4ccc(Cl)cc4)cc3s2)c2ncn(C)c(=O)c2c1`, the inhibition came to 32.3%.

Consider `Cc1cc(-c2nc3c(Cl)cc(OCCN)cc3s2)c2ncn(C)c(=O)c2c1`, for which the inhibition was 33.2%.

As for `CCCCc1cc(-c2nc3c(s2)CCCC3)c2ncn(C)c(=O)c2c1`, the inhibition is 25.7%.

For the molecule `Cc1cc(-c2cccc(Cl)c2Cl)c2ncn(C)c(=O)c2c1`, the inhibition was determined as 34.3%.

With `Cc1cc(-c2nc3c(Cl)cc(OCCNS(=O)(=O)c4ccc(F)cc4)cc3s2)c2ncn(C)c(=O)c2c1`, the inhibition was 8.7%.

For the molecule `COCn1cnc2c(-c3nc4c(s3)CCCC4)cc(C)cc2c1=O`, the inhibition is 35.7%.

Regarding `C#CCn1cnc2c(-c3nc4c(F)cc(OC)cc4s3)cc(C)cc2c1=O`, the inhibition came to 27.7%.

As for `COc1cc(F)c2nc(-c3cc(C)cc4c(=O)n(C)c(C)nc34)sc2c1`, the inhibition amounted to 20.1%.

Take `COc1cc(F)c2nc(-c3cccc4c(=O)n(C)cnc34)sc2c1`: the inhibition worked out at 18.7%.

`CCn1cnc2c(-c3nc4c(s3)CCCC4)cc(C)cc2c1=O`: the inhibition worked out at 26.8%.

As to `CCn1cnc2c(-c3nc4c(Cl)cc(OC)cc4s3)cc(C)cc2c1=O`, the inhibition came out at 36.5%.

In the case of `Cc1ccc(S(=O)(=O)NCCOc2cc(Cl)c3nc(-c4cc(C)cc5c(=O)n(C)cnc45)sc3c2)cc1`, the inhibition was 30.5%.

With `COc1cc(F)c2nc(-c3cc(C)cc4c(=O)n(C(C)C)cnc34)sc2c1`, the inhibition worked out at 10.2%.

On to `Cc1cc(-c2nc3c(s2)CCCC3)c2nc(C)n(C)c(=O)c2c1`, for which the inhibition was found to be 17%.

Consider `Cc1cc(-c2nc3c(Cl)cc(Cl)cc3s2)c2ncn(C)c(=O)c2c1`, for which the inhibition came out at 21.3%.

As for `Cc1cc(-c2ccccc2F)c2ncn(C)c(=O)c2c1`, the inhibition was 16%.

For the molecule `CCc1cc(-c2nc3c(s2)CCCC3)c2ncn(C)c(=O)c2c1`, the inhibition amounted to 25.7%.

For `COc1ccccc1-c1cc(C)cc2c(=O)n(C)cnc12`, the inhibition was 17.4%.

Consider `Cc1cc(-c2cccnc2)c2ncn(C)c(=O)c2c1`, for which the inhibition is 1.8%.

For the molecule `Cc1cc(-c2ccc(F)cc2O)c2ncn(C)c(=O)c2c1`, the inhibition amounted to 6.5%.

On to `Cc1cc(-c2nc3c(Cl)cc4c(c3s2)OCCO4)c2ncn(C)c(=O)c2c1`, for which the inhibition amounted to 35.7%.

Consider `Cc1cc(-c2nc3c(Cl)cc(OCCNS(=O)(=O)c4ccccc4)cc3s2)c2ncn(C)c(=O)c2c1`, for which the inhibition was found to be 17.9%.

Turning to `Cn1cnc2c(-c3nc4c(s3)CCCC4)cccc2c1=O`, the inhibition is 19.8%.

Consider `COc1cc(Cl)c2nc(-c3cc(C)cc4c(=O)n(C)c(C)nc34)sc2c1`, for which the inhibition was 39.8%.

For `COc1cc(Cl)c2nc(-c3cc(C)cc4c(=O)n(C(C)C)cnc34)sc2c1`, the inhibition came to 15.2%.

Regarding `CCOCn1cnc2c(-c3nc4c(s3)CCCC4)cc(C)cc2c1=O`, the inhibition was found to be 15.1%.

Still in this assay, the particulars now being: filed as antagonist.
On to `Cc1cc(-c2nc3c(Cl)cc(OCCNC(=O)c4ccccc4)cc3s2)c2ncn(C)c(=O)c2c1`, for which the inhibition was 94.5%.

As to `Cc1cc(-c2cc3ccccc3o2)c2ncn(C)c(=O)c2c1`, the inhibition stood at 44.4%.

On to `Cc1cc(-c2nc3c(Cl)cc(OCCNS(=O)(=O)c4ccc(Cl)cc4Cl)cc3s2)c2ncn(C)c(=O)c2c1`, for which the inhibition was 47.1%.

Consider `CCCCc1cc(-c2nc3c(s2)CCCC3)c2ncn(CC)c(=O)c2c1`, for which the inhibition turned out to be 9.3%.

Take `CCOCn1cnc2c(-c3nc4c(Cl)cc(OC)cc4s3)cc(C)cc2c1=O`: the inhibition came to 91.2%.

As to `Cc1cc(-c2nc3c(s2)CCCC3)c2nc[nH]c(=O)c2c1`, the inhibition came out at 41.6%.

For the molecule `COCn1cnc2c(-c3nc4c(Cl)cc(OC)cc4s3)cc(C)cc2c1=O`, the inhibition worked out at 45.3%.

As to `Cc1cc(-c2nc3c(Cl)cc(OCCNC(=O)OC(C)(C)C)cc3s2)c2ncn(C)c(=O)c2c1`, the inhibition came to 54.1%.

For `CCCCc1cc(-c2nc3c(Cl)cc(OC)cc3s2)c2ncn(C)c(=O)c2c1`, the inhibition is 47.6%.

The values above are taken from ChEMBL document CHEMBL4842351, “Synthesis and evaluation of novel and potent protease activated receptor 4 (PAR4) antagonists based on a quinazolin-4(3H)-one scaffold” (Eur J Med Chem, 2021).
